Measured values published in ChEMBL document CHEMBL4229380, “Arylureas derived from colchicine: Enhancement of colchicine oncogene downregulation activity” (Eur J Med Chem, 2018).
Values belong to the molecule of their own block, whether it stands above or below them.

Columns and labels:
HT-29 [1] = test: Antiproliferative activity against human HT-29 cells after 2 days by MTT assay; assay type: functional, cell-based; settings: HT-29, 48 h
How it was run: (§1)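 Cells (5×10^3 per well) in DMEM with 10% FBS, glucose, glutamine and antibiotics were exposed to serial dilutions (stocks in DMSO) for 2 days at 37 °C, 5% CO2. MTT was added for 3 h, formazan was dissolved in DMSO and absorbance read at 490 nm. Viability was taken as % of untreated cells. IC50 was read graphically from three independent experiments.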

MCF7 = test: Antiproliferative activity against human MCF7 cells after 2 days by MTT assay; assay type: functional, cell-based; settings: MCF7, 48 h; how it was run: as §1
HeLa = test: Antiproliferative activity against human HeLa cells after 2 days by MTT assay; assay type: functional, cell-based; settings: 48 h; how it was run: as §1
HEK293 = test: Antiproliferative activity against human HEK293 cells after 2 days by MTT assay; assay type: cell-based; settings: HEK293, 48 h; how it was run: as §1
HT-29 [2] = test: Induction of apoptosis in human HT-29 cells assessed as viable cells at 1000 nM after 48 hrs by Annexin V-FITC staining-based flow cytometric analysis (reference value: 82 +/- 1%); assay type: functional; settings: HT-29, 48 h, read-out: Activity
HT-29 [3] = test: Induction of apoptosis in human HT-29 cells assessed as apoptotic cells at 1000 nM after 48 hrs by Annexin V-FITC staining-based flow cytometric analysis (reference value: 13 +/- 3%); assay type: functional
HT-29 [4] = test: Induction of apoptosis in human HT-29 cells assessed as necrotic cells at 1000 nM after 48 hrs by Annexin V-FITC staining-based flow cytometric analysis (reference value: 2 +/- 6%); assay type: functional
HT-29 [5] = test: Induction of apoptosis in human HT-29 cells assessed as viable cells at 25000 nM after 48 hrs by Annexin V-FITC staining-based flow cytometric analysis (reference value: 82 +/- 1%); assay type: functional; settings: HT-29, 48 h, read-out: Activity
HT-29 [6] = test: Induction of apoptosis in human HT-29 cells assessed as apoptotic cells at 25000 nM after 48 hrs by Annexin V-FITC staining-based flow cytometric analysis (reference value: 13 +/- 3%); assay type: functional
HT-29 [7] = test: Induction of apoptosis in human HT-29 cells assessed as necrotic cells at 25000 nM after 48 hrs by Annexin V-FITC staining-based flow cytometric analysis (reference value: 2 +/- 6%); assay type: functional
HT-29 [8] = test: Effect on c-MYC gene expression in human HT-29 cells assessed as c-MYC level at 25 uM after 48 hrs by RT-qPCR analysis; assay type: functional
How it was run: (§2)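 HT-29 cells at 70–80% confluence were seeded at 1.5×10^5 per well and left 24 h, then treated 48 h, with DMSO as control. Total RNA was extracted and VEGF-A, c-Myc and hTERT were quantified by TaqMan qPCR, normalized to β-actin and to living cell number. Results are % expression versus control, at least three measurements.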

HT-29 [9] = test: Effect on hTERT gene expression in human HT-29 cells assessed as hTERT level at 25 uM after 48 hrs by RT-qPCR analysis; assay type: functional; how it was run: as §2
HT-29 [10] = test: Effect on VEGF gene expression in human HT-29 cells assessed as VEGF level at 25 uM after 48 hrs by RT-qPCR analysis; assay type: functional; how it was run: as §2
HT-29 [11] = test: Effect on c-MYC protein expression in human HT-29 cells assessed as c-MYC level at 25 uM after 48 hrs by ELISA; assay type: functional
How it was run: (§3)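 HT-29 cells (1.5×10^5 per well, 24 h pre-culture) were treated 48 h and washed in PBS. They were lysed in Tris pH 7.4 buffer with detergents, phosphatase inhibitors, PMSF and protease inhibitors. Lysates were adjusted to 200 µg/mL protein (Bradford) and total c-Myc or VEGFR-2 was measured by sandwich ELISA kit. Values are % of DMSO control, ≥3 measurements.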

HT-29 [12] = test: Effect on VEGFR2 protein expression in human HT-29 cells assessed as VEGFR2 level at 25 uM after 48 hrs by ELISA; assay type: functional; how it was run: as §3
HT-29 [13] = test: Effect on VEGF protein expression in human HT-29 cells assessed as secreted VEGF level in culture media at 25 uM after 48 hrs by ELISA
HT-29 [14] = test: Induction of apoptosis in human HT-29 cells assessed as viable cells at 0.5 nM after 48 hrs by Annexin V-FITC staining-based flow cytometric analysis (reference value: 82 +/- 1%); assay type: functional; settings: HT-29, 48 h, read-out: Activity
HT-29 [15] = test: Induction of apoptosis in human HT-29 cells assessed as apoptotic cells at 0.5 nM after 48 hrs by Annexin V-FITC staining-based flow cytometric analysis (reference value: 13 +/- 3%); assay type: functional
HT-29 [16] = test: Induction of apoptosis in human HT-29 cells assessed as necrotic cells at 0.5 nM after 48 hrs by Annexin V-FITC staining-based flow cytometric analysis (reference value: 2 +/- 6%); assay type: functional
HT-29 [17] = test: Effect on c-MYC gene expression in human HT-29 cells assessed as c-MYC level at 0.5 nM after 48 hrs by RT-qPCR analysis; assay type: functional; how it was run: as §2
HT-29 [18] = test: Effect on hTERT gene expression in human HT-29 cells assessed as hTERT level at 0.5 nM after 48 hrs by RT-qPCR analysis; assay type: functional; how it was run: as §2
HT-29 [19] = test: Effect on VEGF gene expression in human HT-29 cells assessed as VEGF level at 0.5 nM after 48 hrs by RT-qPCR analysis; assay type: functional; how it was run: as §2
HT-29 [20] = test: Effect on c-MYC protein expression in human HT-29 cells assessed as c-MYC level at 0.5 nM after 48 hrs by ELISA; assay type: functional; how it was run: as §3
HT-29 [21] = test: Effect on VEGFR2 protein expression in human HT-29 cells assessed as VEGFR2 level at 0.5 nM after 48 hrs by ELISA; assay type: functional; how it was run: as §3
HT-29 [22] = test: Effect on VEGF protein expression in human HT-29 cells assessed as secreted VEGF level in culture media at 0.5 nM after 48 hrs by ELISA
HT-29 [23] = test: Induction of apoptosis in human HT-29 cells assessed as viable cells at 20 nM after 48 hrs by Annexin V-FITC staining-based flow cytometric analysis (reference value: 82 +/- 1%); assay type: functional; settings: HT-29, 48 h, read-out: Activity
HT-29 [24] = test: Induction of apoptosis in human HT-29 cells assessed as apoptotic cells at 20 nM after 48 hrs by Annexin V-FITC staining-based flow cytometric analysis (reference value: 13 +/- 3%); assay type: functional
HT-29 [25] = test: Induction of apoptosis in human HT-29 cells assessed as necrotic cells at 20 nM after 48 hrs by Annexin V-FITC staining-based flow cytometric analysis (reference value: 2 +/- 6%); assay type: functional
HT-29 [26] = test: Effect on c-MYC gene expression in human HT-29 cells assessed as c-MYC level at 20 nM after 48 hrs by RT-qPCR analysis; assay type: functional; how it was run: as §2
HT-29 [27] = test: Effect on hTERT gene expression in human HT-29 cells assessed as hTERT level at 20 nM after 48 hrs by RT-qPCR analysis; assay type: functional; how it was run: as §2
HT-29 [28] = test: Effect on VEGF gene expression in human HT-29 cells assessed as VEGF level at 20 nM after 48 hrs by RT-qPCR analysis; assay type: functional; how it was run: as §2
HT-29 [29] = test: Effect on c-MYC protein expression in human HT-29 cells assessed as c-MYC level at 20 nM after 48 hrs by ELISA; assay type: functional; how it was run: as §3
HT-29 [30] = test: Effect on VEGFR2 protein expression in human HT-29 cells assessed as VEGFR2 level at 20 nM after 48 hrs by ELISA; assay type: functional; how it was run: as §3
HT-29 [31] = test: Effect on VEGF protein expression in human HT-29 cells assessed as secreted VEGF level in culture media at 20 nM after 48 hrs by ELISA

IC50 (HT-29 [1]): 1.2 µM
IC50 (MCF7): 1.2 µM
IC50 (HeLa): 1.4 µM
SMILES: COc1ccccc1NC(=O)N[C@H]1CCc2cc(OC)c(OC)c(OC)c2-c2ccc(OC)c(=O)cc21
IC50 (HEK293): 1.2 µM
viability at 1 µM (HT-29 [2]): 55%
Activity (HT-29 [3]): 44%
Activity (HT-29 [4]): 1%

SMILES: CCN(CC)CCNC(=O)c1c(C)[nH]c(/C=C2\C(=O)Nc3ccc(F)cc32)c1C [SUNITINIB]
viability at 25 µM (HT-29 [5]): 75%
Activity (HT-29 [6]): 22%
Activity (HT-29 [7]): 3%
Activity (HT-29 [8]): 47%
Activity (HT-29 [9]): 68%
Activity (HT-29 [10]): 46%
Activity (HT-29 [11]): 100%
Activity (HT-29 [12]): 90%
Activity (HT-29 [13]): 45%

IC50 (HT-29 [1]): 0.0008 µM
IC50 (MCF7): 0.0013 µM
IC50 (HeLa): 0.0012 µM
SMILES: COc1cc2c(c(OC)c1OC)-c1ccc(OC)c(=O)cc1[C@@H](NC(=O)Nc1ccccc1Cl)CC2
IC50 (HEK293): 0.0007 µM
viability at 0.0005 µM (HT-29 [14]): 58%
Activity (HT-29 [15]): 41%
Activity (HT-29 [16]): 1%
Activity (HT-29 [17]): 25%
Activity (HT-29 [18]): 46%
Activity (HT-29 [19]): 30%
Activity (HT-29 [20]): 51%
Activity (HT-29 [21]): 38%
Activity (HT-29 [22]): 34%

IC50 (HT-29 [1]): 0.015 µM
IC50 (MCF7): 0.025 µM
IC50 (HeLa): 0.018 µM
SMILES: COc1cc2c(c(OC)c1OC)-c1ccc(OC)c(=O)cc1[C@@H](NC(=O)Nc1ccccc1C(F)(F)F)CC2
IC50 (HEK293): 0.019 µM
viability at 0.02 µM (HT-29 [23]): 96%
Activity (HT-29 [24]): 4%
Activity (HT-29 [25]): 1%
Activity (HT-29 [26]): 107%
Activity (HT-29 [27]): 107%
Activity (HT-29 [28]): 101%
Activity (HT-29 [29]): 99%
Activity (HT-29 [30]): 100%
Activity (HT-29 [31]): 82%
